Consider eleven compounds from ChEMBL document CHEMBL1135711, “Evaluation of the Dmt-Tic pharmacophore: conversion of a potent delta-opioid receptor antagonist into a potent delta agonist and ligands with mixed properties” (J Med Chem, 2002).

Experiment [1] addresses Delta-type opioid receptor (Mus musculus) (UniProt P32300). Briefly: Molar concentration required to double the agonist concentration to achieve the original response in mouse vas deferens (MVD). The class given is functional, tissue-based.
Experiment [2] concerns the target T1, Delta-type opioid receptor (Mus musculus, UniProt P32300). The experiment is described as follows: Negative logarithm of the molar concentration required to double the agonist concentration to achieve the original response in mouse vas deferens (MVD). The conditions noted are these: read-out: pA2 (converted). The class given is functional, tissue-based.
In experiment [3] the target is Mu-type opioid receptor (Rattus norvegicus, UniProt P33535). Briefly: Binding affinity for rat brain P2 synaptosome Opioid receptor mu 1. The format is tissue-based. Put shortly:
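Equilibrium competition binding on rat brain P2 synaptosomes with [3H]DAGO for µ sites, in 50 mM HEPES pH 7.5 with MgCl2, protease inhibitors and glycerol. 120 min at 23-24 °C, GF/C filtration, ice-cold Tris/BSA washes. Nonspecific binding defined by 2 µM DAGO. 5-8 graded doses over 2-3 log units.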

The target of experiment [4] is Delta-type opioid receptor (Rattus norvegicus, UniProt P33533). Briefly: Binding affinity at Opioid receptor delta 1 using rat brain receptor (P2 synaptosome) assay. The format is tissue-based. Put shortly: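 Competition binding at equilibrium on rat brain P2 synaptosomes with [3H]DPDPE for δ sites, in 50 mM HEPES pH 7.5 with MgCl2, protease inhibitors and glycerol. Incubation 120 min at 23-24 °C, then GF/C filtration and ice-cold Tris/BSA washes. Nonspecific binding defined by 2 µM DPDPE. 5-8 graded doses over 2-3 log units.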

For experiment [5], the species on record is Mus musculus. Briefly: Delta or Mu antagonist activity tested in mouse vas deferens (MVD) along with N,N-dimethyl-Dmt-Tic-OH. The note with it: read-out: pA2 (converted).
The species named for experiment [6] is Mus musculus. The experiment is described as follows: Delta or Mu antagonist activity tested in mouse vas deferens (MVD) along with, naloxone. The note with it: read-out: pA2 (converted).
Experiment [7] addresses Mu-type opioid receptor (Mus musculus, UniProt P42866). The experiment is described as follows: Opioid receptor delta 1 or Opioid receptor mu 1 antagonist activity tested in mouse vas deferens (MVD) along with N,N-dimethyl-Dmt-Tic-OH. The class given is functional, tissue-based. The note with it: read-out: pA2 (converted).
The target in experiment [8] is T1, Delta-type opioid receptor. Briefly: Opioid receptor delta 1 or Opioid receptor mu 1 antagonist activity tested in mouse vas deferens (MVD) along with, naloxone. The class given is functional, tissue-based. The conditions noted are these: read-out: pA2 (converted).
For experiment [9], the target named is T2, Mu-type opioid receptor (Cavia porcellus, UniProt P97266). Briefly: Negative logarithm of the molar concentration of an agonist to produce 50% of the maximum effect in guinea pig ileum (mu receptor) determined by Salvadori et al. The class given is functional, tissue-based.
Experiment [10] has as its target T2, Mu-type opioid receptor. The experiment is described as follows: Negative logarithm of the molar concentration of an agonist to produce 50% of the maximum effect in guinea pig ileum (mu receptor) determined. The format is functional, tissue-based.

pEC50, pKi: −log10 of the molar value. Square brackets hold non-standard residues; d marks the D form. Peptide text beside a SMILES is read from it. * marks the point of attachment. ξ: configuration not given here. Dmt = Cc1cc(O)cc(C)c1C[C@H](N)C(=O)O; Tic = O=C(O)[C@@H]1Cc2ccccc2CN1; ξTic = O=C(O)C1Cc2ccccc2CN1; NHBn = c1ccc(CN*)cc1; NHPh = c1ccc(N*)cc1

Sequence of Mu-type opioid receptor (Rattus norvegicus, UniProt P33535) (P33535 whole entry): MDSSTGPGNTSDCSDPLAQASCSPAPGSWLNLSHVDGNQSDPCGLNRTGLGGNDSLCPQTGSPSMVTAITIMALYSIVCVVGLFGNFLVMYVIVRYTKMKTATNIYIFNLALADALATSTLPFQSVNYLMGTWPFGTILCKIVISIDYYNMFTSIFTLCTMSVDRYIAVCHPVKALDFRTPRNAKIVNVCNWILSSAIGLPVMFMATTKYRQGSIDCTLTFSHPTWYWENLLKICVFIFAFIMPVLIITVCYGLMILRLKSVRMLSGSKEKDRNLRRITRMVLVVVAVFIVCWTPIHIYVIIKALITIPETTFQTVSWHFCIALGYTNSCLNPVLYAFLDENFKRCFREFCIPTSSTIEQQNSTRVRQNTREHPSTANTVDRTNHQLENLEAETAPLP
T2 sequence (P97266 whole entry): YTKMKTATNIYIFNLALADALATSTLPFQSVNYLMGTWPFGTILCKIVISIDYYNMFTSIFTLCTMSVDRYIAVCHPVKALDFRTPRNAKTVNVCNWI
Sequence of Delta-type opioid receptor (Rattus norvegicus, UniProt P33533) (P33533 whole entry): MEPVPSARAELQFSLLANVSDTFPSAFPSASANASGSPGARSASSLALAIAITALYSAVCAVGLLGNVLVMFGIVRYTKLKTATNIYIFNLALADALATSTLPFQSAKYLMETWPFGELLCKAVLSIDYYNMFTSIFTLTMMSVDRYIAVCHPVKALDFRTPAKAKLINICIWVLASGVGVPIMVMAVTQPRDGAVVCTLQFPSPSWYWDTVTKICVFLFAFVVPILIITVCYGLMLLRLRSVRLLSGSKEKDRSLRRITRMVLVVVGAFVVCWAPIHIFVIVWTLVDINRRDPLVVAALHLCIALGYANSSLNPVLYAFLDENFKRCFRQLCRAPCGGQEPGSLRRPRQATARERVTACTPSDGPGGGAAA
Sequence of Delta-type opioid receptor (Mus musculus) (P32300 whole entry): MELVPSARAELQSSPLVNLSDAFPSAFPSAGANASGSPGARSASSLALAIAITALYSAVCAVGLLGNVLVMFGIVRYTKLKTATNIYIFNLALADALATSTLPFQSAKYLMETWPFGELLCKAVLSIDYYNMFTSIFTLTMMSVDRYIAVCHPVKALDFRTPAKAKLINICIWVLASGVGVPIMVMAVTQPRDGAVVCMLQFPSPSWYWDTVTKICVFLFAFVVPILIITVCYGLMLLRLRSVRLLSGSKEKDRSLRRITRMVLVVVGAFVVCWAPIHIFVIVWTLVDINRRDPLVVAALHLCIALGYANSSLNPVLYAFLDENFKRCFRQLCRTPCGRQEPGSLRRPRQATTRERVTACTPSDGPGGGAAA
T1 sequence (P32300 whole entry): as above
Sequence of Mu-type opioid receptor (Mus musculus, UniProt P42866) (P42866 whole entry): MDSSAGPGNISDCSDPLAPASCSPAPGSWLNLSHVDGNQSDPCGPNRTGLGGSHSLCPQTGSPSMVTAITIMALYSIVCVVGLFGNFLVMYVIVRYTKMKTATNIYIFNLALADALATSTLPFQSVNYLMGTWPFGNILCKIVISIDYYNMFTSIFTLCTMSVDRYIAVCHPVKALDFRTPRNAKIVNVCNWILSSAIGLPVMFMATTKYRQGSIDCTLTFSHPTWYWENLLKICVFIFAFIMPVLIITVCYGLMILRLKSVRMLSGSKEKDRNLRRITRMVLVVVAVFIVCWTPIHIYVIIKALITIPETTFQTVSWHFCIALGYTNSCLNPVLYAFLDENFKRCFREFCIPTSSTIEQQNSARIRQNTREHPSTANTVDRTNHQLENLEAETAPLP

As to `Cc1cc(O)cc(C)c1C[C@H](N)C(=O)N1Cc2ccccc2C[C@H]1C(=O)O` (H-[Dmt]-[Tic]-OH), in [1], the Activity is -8.2.

Turning to `Cc1cc(O)cc(C)c1C[C@H](N)C(=O)N1Cc2ccccc2C[C@H]1c1nc2ccccc2[nH]1`, in experiment [2], the Kb is 12.6 nM. Also, the pKi was 8.14 on Mu-type opioid receptor [3] and 9.89 in [4].

As for `Cc1cc(O)cc(C)c1C[C@H](N)C(=O)N1Cc2ccccc2CC1C(N)=O` (stereo partly specified) (H-[Dmt]-[ξTic]-NH2), the Activity in experiment [1] is -7.2.

Regarding `Cc1cc(O)cc(C)c1C[C@H](N)C(=O)N1Cc2ccccc2C[C@H]1C(=O)NCc1nc2ccccc2[nH]1`, the Kb is 0.2 nM in the experiment listed under Mus musculus [5] and 35.5 nM in the experiment filed under Mus musculus [6].

In the case of `CC(C)[C@H](NC(=O)[C@H](CC(=O)O)NC(=O)[C@H](Cc1ccccc1)NC(=O)[C@@H](C)NC(=O)[C@@H](N)Cc1ccc(O)cc1)C(=O)N[C@H](C(=O)NCC(N)=O)C(C)C` [DELTORPHIN C], the Kb in the experiment listed under Mus musculus [6] was 31.6 nM.

In the case of `Cc1cc(O)cc(C)c1C[C@H](N)C(=O)N1Cc2ccccc2C[C@H]1C(=O)NCC(=O)Nc1ccccc1` (H-[Dmt]-[Tic]-Gly-NHPh), the values for the Kb (at Mu-type opioid receptor [7]; in [8]) were 0.912 nM and 33.9 nM, respectively.

For the compound `Cc1cc(O)cc(C)c1C[C@H](N)C(=O)N1Cc2ccccc2C[C@H]1C(=O)N[C@@H](C)C(N)=O` (H-[Dmt]-[Tic]-Ala-NH2), the Kb in experiment [2] is 10 nM.

In the case of `Cc1cc(O)cc(C)c1C[C@H](N)C(=O)N1Cc2ccccc2C[C@H]1C(=O)NCCc1nc2ccccc2[nH]1`, at Mu-type opioid receptor [9], the negative logarithm of the EC50 (pEC50) was 6.97. For the same compound, the pKi on Mu-type opioid receptor [3] was 8.26; in [4], 10.17.

On to `C[C@@H](NC(=O)[C@@H](N)Cc1ccc(O)cc1)C(=O)N[C@@H](Cc1ccccc1)C(=O)NCC(=O)N[C@@H](Cc1ccc(O)cc1)C(=O)N1CCC[C@H]1C(=O)N[C@@H](CO)C(N)=O` [DERMORPHIN], for which the pEC50 at Mu-type opioid receptor [10] is 9.15.

Take `Cc1cc(O)cc(C)c1C[C@H](N)C(=O)N1Cc2ccccc2CC1CO` (stereo partly specified): in experiment [1], the Activity is -7. Moreover, the pKi at Mu-type opioid receptor [3] was 6.82; in experiment [4] it was 9.36.

On Mu-type opioid receptor [9], `Cc1cc(O)cc(C)c1C[C@H](N)C(=O)N1Cc2ccccc2C[C@H]1C(=O)NCC(=O)NCc1ccccc1` (H-[Dmt]-[Tic]-Gly-NHBn) showed a pEC50 of 8.57. Also, the pKi was 9.80 on Mu-type opioid receptor [3] and 10.51 in experiment [4].
